The target in assay [1] is Voltage-dependent L-type calcium channel subunit alpha-1C (Rattus norvegicus, UniProt P22002). The experiment in a line: Inhibition of rat cardiac Cav1.2 L-type channel expressed in HEK cells after 20 mins by FLIPR assay. The class given is cell-based, HEK293. In outline:
(§1)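 Fluorescence Ca²⁺ influx read by FLIPR with the Ca²⁺ indicator dye Fluo-4. Each compound was tested as an 8-point concentration-response profile spanning 0.003–10 μM, giving IC50. Membrane potential and channel state were set by changing the external potassium ion concentration.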

Assay [2] deals with Voltage-dependent N-type calcium channel subunit alpha-1B (Rattus norvegicus, UniProt Q02294). The experiment in a line: Inhibition of rat brain Cav2.2 N-type channel expressed in HEK cells after 20 mins by FLIPR assay. It is filed as cell-based, HEK293. In short, it runs like this: as §1
The species entered for a further assay is Rattus norvegicus. The experiment in a line: Selectivity ratio of IC50 for rat cardiac Cav1.2 L-type channel to IC50 for rat brain Cav2.2 N-type channel.

From ChEMBL document CHEMBL2384998, “Modular, efficient synthesis of asymmetrically substituted piperazine scaffolds as potent calcium channel blockers” (Bioorg Med Chem Lett, 2013) come the findings set out here.

A word on the IC50: it is the concentration at which inhibition is half-maximal.

Voltage-dependent L-type calcium channel subunit alpha-1C, sequence (P22002 whole entry): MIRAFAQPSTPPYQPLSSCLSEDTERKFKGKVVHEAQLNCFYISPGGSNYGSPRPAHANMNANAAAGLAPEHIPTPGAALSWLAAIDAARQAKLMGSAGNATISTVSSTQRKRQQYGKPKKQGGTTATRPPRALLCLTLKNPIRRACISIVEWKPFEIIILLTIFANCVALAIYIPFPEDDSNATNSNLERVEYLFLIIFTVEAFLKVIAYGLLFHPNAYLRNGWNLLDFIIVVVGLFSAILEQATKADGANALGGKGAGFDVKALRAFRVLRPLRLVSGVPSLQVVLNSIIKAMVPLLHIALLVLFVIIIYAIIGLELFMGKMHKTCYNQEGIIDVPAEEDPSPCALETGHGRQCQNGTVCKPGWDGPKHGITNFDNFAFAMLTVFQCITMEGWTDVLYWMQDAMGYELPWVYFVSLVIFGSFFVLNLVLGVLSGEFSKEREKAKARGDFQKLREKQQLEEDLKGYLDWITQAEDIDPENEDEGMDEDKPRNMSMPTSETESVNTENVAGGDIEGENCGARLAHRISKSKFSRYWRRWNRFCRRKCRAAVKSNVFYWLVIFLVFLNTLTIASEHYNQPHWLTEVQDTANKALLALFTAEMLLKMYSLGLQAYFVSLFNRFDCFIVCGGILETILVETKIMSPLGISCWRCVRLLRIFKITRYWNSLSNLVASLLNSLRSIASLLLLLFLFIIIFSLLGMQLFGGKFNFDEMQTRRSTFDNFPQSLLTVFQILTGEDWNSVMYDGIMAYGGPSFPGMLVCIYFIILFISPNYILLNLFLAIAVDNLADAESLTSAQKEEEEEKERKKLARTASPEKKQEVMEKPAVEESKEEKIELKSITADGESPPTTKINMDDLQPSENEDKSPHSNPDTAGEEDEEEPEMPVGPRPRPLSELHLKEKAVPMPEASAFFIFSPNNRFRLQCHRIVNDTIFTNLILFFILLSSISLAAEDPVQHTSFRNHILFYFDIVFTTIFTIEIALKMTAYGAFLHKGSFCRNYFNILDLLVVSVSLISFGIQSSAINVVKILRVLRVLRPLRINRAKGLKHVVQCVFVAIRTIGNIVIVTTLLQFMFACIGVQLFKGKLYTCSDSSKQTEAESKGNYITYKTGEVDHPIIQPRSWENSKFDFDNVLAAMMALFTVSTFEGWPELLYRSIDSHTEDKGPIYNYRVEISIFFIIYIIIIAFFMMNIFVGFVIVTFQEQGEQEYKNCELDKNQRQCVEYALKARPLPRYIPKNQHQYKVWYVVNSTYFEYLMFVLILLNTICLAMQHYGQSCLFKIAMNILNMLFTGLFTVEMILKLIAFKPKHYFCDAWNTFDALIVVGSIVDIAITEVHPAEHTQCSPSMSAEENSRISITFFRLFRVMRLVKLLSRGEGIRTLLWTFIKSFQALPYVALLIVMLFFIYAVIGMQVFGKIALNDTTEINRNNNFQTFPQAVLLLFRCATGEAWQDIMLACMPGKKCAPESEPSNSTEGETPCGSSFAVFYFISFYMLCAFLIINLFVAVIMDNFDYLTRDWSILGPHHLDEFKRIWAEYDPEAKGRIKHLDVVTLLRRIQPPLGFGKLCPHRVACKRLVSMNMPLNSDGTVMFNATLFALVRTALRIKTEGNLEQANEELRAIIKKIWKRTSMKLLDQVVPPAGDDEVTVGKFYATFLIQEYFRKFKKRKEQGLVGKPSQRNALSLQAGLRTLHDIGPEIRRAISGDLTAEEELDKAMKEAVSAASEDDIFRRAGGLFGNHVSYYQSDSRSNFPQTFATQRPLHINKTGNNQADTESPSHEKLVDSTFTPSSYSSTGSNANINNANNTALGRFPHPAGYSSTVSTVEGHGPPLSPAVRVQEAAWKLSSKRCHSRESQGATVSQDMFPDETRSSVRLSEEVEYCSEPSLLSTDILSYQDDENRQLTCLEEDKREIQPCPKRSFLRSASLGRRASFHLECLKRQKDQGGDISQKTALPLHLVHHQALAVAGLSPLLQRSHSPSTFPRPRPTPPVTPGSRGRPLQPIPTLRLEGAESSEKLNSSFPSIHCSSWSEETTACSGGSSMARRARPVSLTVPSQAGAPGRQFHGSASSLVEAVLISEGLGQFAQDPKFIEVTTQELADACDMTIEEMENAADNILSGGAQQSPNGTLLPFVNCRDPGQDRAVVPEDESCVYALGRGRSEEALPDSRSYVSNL
Voltage-dependent N-type calcium channel subunit alpha-1B, sequence (Q02294 whole entry): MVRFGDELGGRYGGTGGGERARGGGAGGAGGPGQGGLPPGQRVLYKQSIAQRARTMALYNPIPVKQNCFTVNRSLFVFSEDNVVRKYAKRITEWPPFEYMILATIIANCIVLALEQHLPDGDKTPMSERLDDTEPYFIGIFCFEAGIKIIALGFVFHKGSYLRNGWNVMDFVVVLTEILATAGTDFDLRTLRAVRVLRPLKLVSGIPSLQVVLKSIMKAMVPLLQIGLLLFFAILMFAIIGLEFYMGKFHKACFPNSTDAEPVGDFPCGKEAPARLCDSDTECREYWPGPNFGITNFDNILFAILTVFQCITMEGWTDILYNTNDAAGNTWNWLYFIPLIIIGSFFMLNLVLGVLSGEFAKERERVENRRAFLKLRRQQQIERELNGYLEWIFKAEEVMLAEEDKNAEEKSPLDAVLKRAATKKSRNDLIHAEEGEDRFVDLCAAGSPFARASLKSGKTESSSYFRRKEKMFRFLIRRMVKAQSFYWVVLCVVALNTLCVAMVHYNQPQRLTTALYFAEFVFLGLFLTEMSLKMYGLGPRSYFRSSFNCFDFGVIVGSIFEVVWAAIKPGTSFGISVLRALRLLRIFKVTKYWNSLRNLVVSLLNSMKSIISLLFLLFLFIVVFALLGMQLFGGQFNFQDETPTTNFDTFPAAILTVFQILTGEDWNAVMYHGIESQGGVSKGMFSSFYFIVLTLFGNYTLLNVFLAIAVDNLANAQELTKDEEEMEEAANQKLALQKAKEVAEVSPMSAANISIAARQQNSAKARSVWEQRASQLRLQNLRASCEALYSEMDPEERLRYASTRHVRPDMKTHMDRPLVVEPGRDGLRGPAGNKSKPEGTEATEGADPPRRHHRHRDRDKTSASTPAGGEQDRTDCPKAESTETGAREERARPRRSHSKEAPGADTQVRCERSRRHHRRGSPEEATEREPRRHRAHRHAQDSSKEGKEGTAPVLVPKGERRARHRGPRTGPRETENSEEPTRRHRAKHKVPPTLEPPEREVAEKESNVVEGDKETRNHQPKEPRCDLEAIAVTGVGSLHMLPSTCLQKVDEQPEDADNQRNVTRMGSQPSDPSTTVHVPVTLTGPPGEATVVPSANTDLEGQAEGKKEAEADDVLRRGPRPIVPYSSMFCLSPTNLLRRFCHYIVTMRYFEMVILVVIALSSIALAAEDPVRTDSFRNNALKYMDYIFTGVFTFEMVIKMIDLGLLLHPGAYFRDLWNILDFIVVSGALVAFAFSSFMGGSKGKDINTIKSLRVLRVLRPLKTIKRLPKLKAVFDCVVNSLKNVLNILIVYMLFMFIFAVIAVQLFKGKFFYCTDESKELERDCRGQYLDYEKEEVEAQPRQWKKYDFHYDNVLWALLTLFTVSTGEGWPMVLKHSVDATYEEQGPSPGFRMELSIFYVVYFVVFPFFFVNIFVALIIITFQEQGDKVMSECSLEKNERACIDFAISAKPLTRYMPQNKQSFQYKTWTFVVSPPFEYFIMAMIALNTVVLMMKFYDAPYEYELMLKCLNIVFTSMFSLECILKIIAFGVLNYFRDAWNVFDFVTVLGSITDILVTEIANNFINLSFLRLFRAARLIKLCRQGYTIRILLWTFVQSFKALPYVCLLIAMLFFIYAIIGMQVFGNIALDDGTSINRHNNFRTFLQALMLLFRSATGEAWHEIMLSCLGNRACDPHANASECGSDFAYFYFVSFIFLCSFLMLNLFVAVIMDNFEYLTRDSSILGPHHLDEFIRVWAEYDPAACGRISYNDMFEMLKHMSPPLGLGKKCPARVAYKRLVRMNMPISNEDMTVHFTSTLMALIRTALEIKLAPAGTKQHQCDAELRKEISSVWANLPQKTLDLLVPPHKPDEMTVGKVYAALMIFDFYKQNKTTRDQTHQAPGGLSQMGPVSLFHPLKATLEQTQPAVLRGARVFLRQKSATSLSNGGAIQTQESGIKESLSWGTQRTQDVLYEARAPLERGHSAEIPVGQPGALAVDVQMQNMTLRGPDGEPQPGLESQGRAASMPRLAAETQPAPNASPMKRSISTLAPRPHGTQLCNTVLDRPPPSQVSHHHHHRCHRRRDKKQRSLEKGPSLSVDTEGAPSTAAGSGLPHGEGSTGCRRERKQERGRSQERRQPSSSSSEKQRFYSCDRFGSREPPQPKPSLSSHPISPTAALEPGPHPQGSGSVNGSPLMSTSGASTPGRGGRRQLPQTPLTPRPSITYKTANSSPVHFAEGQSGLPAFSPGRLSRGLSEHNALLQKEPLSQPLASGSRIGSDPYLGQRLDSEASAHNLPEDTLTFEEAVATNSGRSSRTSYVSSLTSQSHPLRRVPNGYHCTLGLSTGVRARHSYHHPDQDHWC

As for `CCCCCCCCC[C@@H]1CN[C@H](C)CN1Cc1ccccc1` (relative stereo), the half-inhibitory concentration (IC50) was found to be 5.6 µM in assay [1] and 10 µM in assay [2]. For the same compound, the Ratio IC50 in the assay listed under Rattus norvegicus came to 0.6.

On to `C[C@@H]1CN(C(c2ccccc2)c2ccccc2)[C@H](CCCCO)CN1` (relative stereo), for which the figures for the IC50 in assay [1] and in assay [2] were 5.4 µM and 0.85 µM, respectively. Besides, the Ratio IC50 in the assay listed under Rattus norvegicus was found to be 6.

Take `C[C@@H]1CN(C(c2ccccc2)c2ccccc2)[C@H](Cc2ccccc2)CN1`: the IC50 in assay [1] came out at 1.78 µM; in assay [2] it was 4.34 µM. For the same compound, the Ratio IC50 in the assay filed under Rattus norvegicus stood at 0.4.

Consider `C[C@@H]1CN(Cc2ccccc2)[C@H](CCCCO[Si](C)(C)C(C)(C)C)CN1` (relative stereo), for which the figures for the IC50 in assay [1] and in assay [2] were 3.34 µM and 4.85 µM, respectively. In addition, the Ratio IC50 in the assay listed under Rattus norvegicus amounted to 0.7.

On to `C[C@@H]1CN(Cc2ccc(F)cc2)[C@H](Cc2ccccc2)CN1S(=O)(=O)c1ccc(C(F)(F)F)cc1` (relative stereo), for which the IC50 in assay [1] and in assay [2] was 10 µM in each case. Also, in the assay listed under Rattus norvegicus, the Ratio IC50 amounted to 1.

As to `C[C@@H]1CN(C(c2ccccc2)c2ccccc2)[C@H](CCCCO[Si](C)(C)C(C)(C)C)CN1` (relative stereo), the IC50 in assay [1] came out at 1.53 µM; in assay [2], 1.07 µM. Moreover, the Ratio IC50 in the assay listed under Rattus norvegicus came to 1.4.

Regarding `C[C@@H]1CN(Cc2ccc(F)cc2)[C@H](Cc2ccccc2)CN1C(=O)C(c1ccccc1)c1ccccc1` (relative stereo), the IC50 in assay [2] was determined as 10 µM.

Turning to `Cc1ccc(S(=O)(=O)N2C[C@@H](CCCCO[Si](C)(C)C(C)(C)C)N(C(c3ccccc3)c3ccccc3)C[C@H]2C)cc1` (relative stereo), the IC50 was found to be 8.2 µM in assay [1] and 4.7 µM in assay [2]. Further, in the assay filed under Rattus norvegicus, the Ratio IC50 amounted to 1.7.

For the compound `Cc1ccc(S(=O)(=O)N2C[C@@H](CCCO[Si](C)(C)C(C)(C)C)N(C(c3ccccc3)c3ccccc3)C[C@H]2C)cc1` (relative stereo), the IC50 is 5.1 µM in assay [1] and 2.6 µM in assay [2]. Moreover, in the assay listed under Rattus norvegicus, the Ratio IC50 was found to be 2.

`CCCCC[C@@H]1CN[C@H](C)CN1Cc1ccccc1` (relative stereo): the results for the IC50 in assay [1] and in assay [2] were 9.23 µM and 9.84 µM, respectively. For the same compound, the Ratio IC50 in the assay listed under Rattus norvegicus turned out to be 0.9.

As for `C[C@@H]1CN(C(c2ccccc2)c2ccccc2)[C@H](CCCO[Si](C)(C)C(C)(C)C)CN1` (relative stereo), the values for the IC50 in assay [1] and in assay [2] were 6.8 µM and 10 µM, respectively. In addition, the Ratio IC50 in the assay filed under Rattus norvegicus is 0.7.

As to `C[C@@H]1CN(Cc2ccccc2)[C@H](Cc2ccccc2)CN1S(=O)(=O)c1ccc(C(F)(F)F)cc1` (relative stereo), the IC50 in assay [1] and in assay [2] was 10 µM throughout. Besides, the Ratio IC50 in the assay listed under Rattus norvegicus was 1.

On to `C[C@@H]1CN(Cc2ccccc2)[C@H](Cc2ccccc2)CN1` (relative stereo), for which the IC50 in assay [1] and in assay [2] was 10 µM in each case. In the assay listed under Rattus norvegicus, the Ratio IC50 amounted to 1.

Take `C[C@@H]1CN(C(c2ccccc2)c2ccccc2)[C@H](CCCCO[Si](C)(C)C(C)(C)C)CN1S(=O)(=O)c1ccc(C(F)(F)F)cc1` (relative stereo): the IC50 in assay [1] and in assay [2] was 10 µM throughout. In addition, the Ratio IC50 in the assay filed under Rattus norvegicus is 1.

Take `CCCCC[C@@H]1CN[C@H](C)CN1C(c1ccccc1)c1ccccc1` (relative stereo): the 50% inhibitory concentration (IC50) in assay [1] stood at 1.78 µM; in assay [2] it was 2.4 µM. The Ratio IC50 in the assay listed under Rattus norvegicus is 0.7.

Regarding `C[C@@H]1CN(Cc2ccccc2)[C@H](CCCCO)CN1` (relative stereo), the IC50 in assay [1] came out at 10 µM; in assay [2], 9.6 µM.

As to `C[C@@H]1CN(Cc2ccc(F)cc2)[C@H](Cc2ccccc2)CN1` (relative stereo), the IC50 in assay [1] is 10 µM; in assay [2], 8.37 µM. Also, the Ratio IC50 in the assay filed under Rattus norvegicus worked out at 1.2.
